Legend:
[1] = (§1) Effective concentration required for antiviral activity against HIV-1 1002-60 in PBMC cells; assay type: functional, cell-based; details: Homo sapiens
Method in brief: (§2)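 PBMC cells infected with HIV-1 clinical isolates, using an XTT cytopathic assay similar to the CEM assay. EC50 read as protection from viral cytopathic effect.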

[2] = (§3) Effective concentration required for antiviral activity against HIV-1 1026-60 in PBMC cells; assay type: functional, cell-based; details: Homo sapiens; method in brief: as §2
[3] = (§4) Effective concentration required for antiviral activity against HIV-1 144-44 in PBMC cells; assay type: functional, cell-based; details: Homo sapiens; method in brief: as §2
[4] = Tested for cytotoxic activity against HIV-1 1002-60 in PBMC cells; assay type: cell-based; details: human, read-out: TC50 (the source's name)
[5] = Tested for cytotoxic activity against HIV-1 1026-60 in PBMC cells; assay type: cell-based; details: human, read-out: TC50 (the source's name)
[6] = Tested for cytotoxic activity against HIV-1 144-44 in PBMC cells; assay type: cell-based; details: human, read-out: TC50 (the source's name)
[7] = (§5) Concentration which elicits cytotoxicity in 50% of uninfected human lymphocyte derived CEM cells; assay type: cell-based, CCRF-CEM; details: uninfected CCRF-CEM cells, read-out: TC50 (the source's name)
Method in brief: (§6)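 Cytotoxicity measured in uninfected human lymphocyte-derived CEM cells by XTT protocol.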

[8] = Effective concentration required for antiviral activity against HIV-1 RoJo in PBMC cells; assay type: functional, cell-based; details: Homo sapiens; method in brief: as §2
[9] = Effective concentration required for antiviral activity against HIV-1 SLKA in PBMC cells; assay type: functional, cell-based; details: Homo sapiens; method in brief: as §2
[10] = Effective concentration required for antiviral activity against HIV-1 TEKI in PBMC cells; assay type: functional, cell-based; details: Homo sapiens; method in brief: as §2
[11] = Effective concentration required for antiviral activity against HIV-1 WeJo in PBMC cells; assay type: functional, cell-based; details: Homo sapiens; method in brief: as §2
[12] = target: T1, Human immunodeficiency virus type 1 protease (Human immunodeficiency virus 1, UniProt Q72874); experiment: Activity of potent nonpeptidic inhibitor against protease
Method in brief: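 Incubated with 40 µM His-Lys-Ala-Arg-Val-Leu-(p-NO₂-Phe)-Glu-Ala-Nle-Ser-NH₂ in 1.0% DMSO, pH 6.2 MES buffer (DTT, NaCl, EDTA, PEG 8000) for 60 min at 37 °C, then TFA quench. Substrate and product separated by reverse-phase HPLC, read at 220 nm. % control = conversion with inhibitor / conversion without × 100; IC50 derived.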

[13] = test system: Human immunodeficiency virus 1; experiment: Effective concentration at which 50% of the HIV-IIIB-infected human lymphocyte-derived CEM cells protected from HIV-1 infection
CYP2C9 [14] = target: T2, CYP2C9 (Homo sapiens, UniProt P11712); experiment: Residual activity of cytochrome P450 at 10 uM
T2 sequence (P11712 whole entry): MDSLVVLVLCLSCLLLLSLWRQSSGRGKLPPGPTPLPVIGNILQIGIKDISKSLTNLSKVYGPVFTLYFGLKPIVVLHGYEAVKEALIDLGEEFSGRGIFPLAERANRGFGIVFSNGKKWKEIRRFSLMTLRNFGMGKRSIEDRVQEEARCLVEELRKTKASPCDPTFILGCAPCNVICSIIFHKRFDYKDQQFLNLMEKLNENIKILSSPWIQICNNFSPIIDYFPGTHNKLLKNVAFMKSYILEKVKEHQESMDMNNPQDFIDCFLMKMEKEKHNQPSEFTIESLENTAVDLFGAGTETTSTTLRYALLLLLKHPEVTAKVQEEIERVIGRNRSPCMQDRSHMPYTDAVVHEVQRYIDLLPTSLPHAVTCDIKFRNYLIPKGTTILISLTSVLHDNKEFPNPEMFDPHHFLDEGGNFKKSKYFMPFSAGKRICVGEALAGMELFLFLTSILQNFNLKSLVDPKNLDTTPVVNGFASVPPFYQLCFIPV

CYP3A4 [15] = target: T3, CYP3A4 (Homo sapiens, UniProt P08684); experiment: Residual activity of cytochrome P4503A4 at 1 uM
T3 sequence (P08684 whole entry): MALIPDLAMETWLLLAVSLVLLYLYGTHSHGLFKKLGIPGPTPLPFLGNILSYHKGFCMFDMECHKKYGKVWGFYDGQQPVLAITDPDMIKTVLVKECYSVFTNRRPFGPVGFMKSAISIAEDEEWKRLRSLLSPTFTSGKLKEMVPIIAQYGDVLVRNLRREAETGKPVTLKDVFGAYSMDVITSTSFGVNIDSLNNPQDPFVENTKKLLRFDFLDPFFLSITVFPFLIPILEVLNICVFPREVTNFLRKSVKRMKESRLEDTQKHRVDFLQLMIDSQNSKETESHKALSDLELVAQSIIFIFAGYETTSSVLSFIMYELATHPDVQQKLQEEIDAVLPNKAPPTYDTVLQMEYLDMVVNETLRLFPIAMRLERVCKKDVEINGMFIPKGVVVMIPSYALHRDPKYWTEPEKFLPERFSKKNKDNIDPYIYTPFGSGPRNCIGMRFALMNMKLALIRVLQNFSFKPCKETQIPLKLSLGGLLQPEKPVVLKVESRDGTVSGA

CYP2C9 [16] = target: T2, CYP2C9; experiment: Residual activity of cytochrome P450 2C9 at 1 uM
CYP3A4 [17] = target: T3, CYP3A4; experiment: Residual activity of cytochrome P4503A4 at 10 uM
CYP3A4 [18] = target: T3, CYP3A4; experiment: Residual activity of cytochrome P4503A4 at 100 uM
[19] = Tested for maximum plasma concentration in mice; assay type: ADME, organism-based; details: mouse
Method in brief: (§7)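 Mice dosed orally by gavage at 25 mg/kg. Vehicle was usually 20% 0.1 N NaOH/80% 0.5% methylcellulose, and in two cases 20% 0.1 N NaOH/80% PEG 400. Plasma Cmax and AUC measured; AUC not determined where Cmax was too low.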

[20] = AUC value in mice; assay type: ADME, organism-based; details: mouse, plasma; method in brief: as §7
[21] = Half-life period in rat; assay type: ADME, organism-based; details: in vivo
Method in brief: (§8)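 Rats given 10 mg/kg orally in NaOH solution buffered to pH 7.4. Plasma Cmax, T1/2 and AUC determined.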

[22] = AUC value in rat; assay type: ADME; details: plasma; method in brief: as §8
[23] = Tested for maximum plasma concentration in rats; assay type: ADME, organism-based; details: rat; method in brief: as §8
[24] = target: T1, Human immunodeficiency virus type 1 protease; experiment: Tested for binding affinity against HIV protease
[25] = target: T1, Human immunodeficiency virus type 1 protease; experiment: Tested for binding affinity against protease
PBMC [26] = experiment: as §1; assay type: functional, cell-based; details: Homo sapiens; method in brief: as §2
PBMC [27] = experiment: as §3; assay type: functional, cell-based; details: Homo sapiens; method in brief: as §2
PBMC [28] = experiment: as §4; assay type: functional, cell-based; details: Homo sapiens; method in brief: as §2
CYP2D6 [29] = target: T4, CYP2D6 (Homo sapiens, UniProt P10635); experiment: Residual activity of cytochrome P4502D6 at 1 uM
T4 sequence (P10635 whole entry): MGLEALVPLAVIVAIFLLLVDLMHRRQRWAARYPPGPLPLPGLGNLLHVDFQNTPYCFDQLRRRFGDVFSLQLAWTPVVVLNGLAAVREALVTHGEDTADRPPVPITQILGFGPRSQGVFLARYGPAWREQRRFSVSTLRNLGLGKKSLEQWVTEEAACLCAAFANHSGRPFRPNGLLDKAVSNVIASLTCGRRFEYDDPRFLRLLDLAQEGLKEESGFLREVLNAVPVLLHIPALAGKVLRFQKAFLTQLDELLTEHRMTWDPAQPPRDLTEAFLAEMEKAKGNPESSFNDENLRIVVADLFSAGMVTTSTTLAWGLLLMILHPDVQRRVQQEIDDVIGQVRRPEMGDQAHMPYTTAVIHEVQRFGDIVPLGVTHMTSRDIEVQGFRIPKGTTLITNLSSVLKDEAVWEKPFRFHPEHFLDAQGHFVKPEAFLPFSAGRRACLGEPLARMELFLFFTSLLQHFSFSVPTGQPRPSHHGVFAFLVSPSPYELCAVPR

CYP2D6 [30] = target: T4, CYP2D6; experiment: Residual activity of cytochrome P4502D6 at 10 uM
CYP2D6 [31] = target: T4, CYP2D6; experiment: Residual activity of cytochrome P4502D6 at 100 uM
CYP2C9 [32] = target: T2, CYP2C9; experiment: Residual activity of cytochrome P450 2C9 at 100 uM
CCRF-CEM = experiment: as §5; assay type: cell-based; details: ccrf-cem, read-out: TC50 (the source's name); method in brief: as §6
[33] = pooled result: one value given for 5 cell lines, strains, targets or settings
[34] = Human immunodeficiency virus 1, CCRF-CEM

Row | SMILES | EC50 [1] [nM] | EC50 [2] [nM] | EC50 [3] [nM] | EC50 [8] [nM] | EC50 [9] [nM] | EC50 [10] [nM] | EC50 [11] [nM] | EC50 [13, 34] [nM] | Cmax [19] [µM] | AUC [20] [ng·h/mL] | Ki [24] [nM] | CC50 [4] [nM] | CC50 [5] [nM] | CC50 [7] [nM] | CC50 [6, 33] [nM] | further results
1 | CC(C)(C)NC(=O)[C@@H]1C[C@@H]2CCCC[C@@H]2CN1C[C@@H](O)[C@H](Cc1ccccc1)NC(=O)[C@H](CC(N)=O)NC(=O)c1ccc2ccccc2n1 | 14500 | 19400 | 11100 |  |  |  |  |  |  |  |  | > 50000 | > 50000 |  |  | CC50 [6]: > 50000 nM
2 | Cc1cc(SC2=C(O)OC(CCc3ccc(O)cc3)(C(C)C)CC2=O)c(C(C)(C)C)cc1OS(C)(=O)=O (stereo not drawn) | 1840 | 1120 | 730 | 1240 | 1790 | 1930 | 2050 | 600 |  |  |  | > 100000 | > 100000 | > 100000 | > 100000 | IC50 [12]: 2.2 nM
3 | Cc1cc(SC2=C(O)OC(CCc3ccc(O)cc3)(C(C)C)CC2=O)c(C(C)(C)C)cc1OS(=O)(=O)c1cccs1 (stereo not drawn) |  | 1420 | 540 | 700 | 500 | 780 | 390 | 2400 |  |  |  |  | > 100000 | 72000 | > 100000 | IC50 [12]: 21.8 nM
4 | Cc1cc(SC2=C(O)O[C@](CCc3ccc(O)cc3)(C(C)C)CC2=O)c(C(C)(C)C)cc1OS(C)(=O)=O |  |  |  |  |  |  |  | 530 | 6.54 | 5400 | 0.03 |  |  | 80000 |  | half-life [21]: 0.94 h; AUC [22]: 5390 ng·h/mL; Cmax [23]: 6.54 µM
5 | Cc1cc(SC2=C(O)OC(CCc3ccccc3)(C(C)C)CC2=O)c(C(C)(C)C)cc1NS(=O)(=O)c1ccc(C(F)(F)F)cc1 (stereo not drawn) |  |  |  |  |  |  |  | 700 |  |  |  |  |  | 24000 |  | Ki [25]: 27 nM
6 | CC(C)(C)NC(=O)[C@@H]1CN(Cc2cccnc2)CCN1C[C@@H](O)C[C@@H](Cc1ccccc1)C(=O)N[C@H]1c2ccccc2C[C@H]1O |  |  |  |  |  |  |  |  |  |  |  | > 100000 | > 100000 |  |  | EC50 (PBMC [26]): > 100000 nM; EC50 (PBMC [27]): 16600 nM; EC50 (PBMC [28]): 3000 nM; CC50 [6]: > 100000 nM; residual activity at 10 µM (CYP2C9 [14]): 89%; residual activity at 1 µM (CYP2D6 [29]): 100%; residual activity at 1 µM (CYP2C9 [16]): 93%; residual activity at 10 µM (CYP2D6 [30]): 82%; residual activity at 100 µM (CYP2D6 [31]): 31%; residual activity at 100 µM (CYP2C9 [32]): 68%
7 | Cc1cc(SC2=C(O)O[C@](CCc3ccc(O)cc3)(C(C)C)CC2=O)c(C(C)(C)C)cc1N (stereo in doubt; 1R) |  |  |  |  |  |  |  |  |  |  |  |  |  |  |  | CC50 (CCRF-CEM): 215000 nM; EC50 ([13]; ccrf-cem): 91000 nM
8 | Cc1cc(SC2=C(O)O[C@](CCc3ccc(O)cc3)(C(C)C)CC2=O)c(C(C)(C)C)cc1N (stereo in doubt; 1S) | 740 | 310 | 240 | 200 | 220 | 590 | 250 |  |  | 46300 |  | > 100000 | > 100000 | 215000 | > 100000 | residual activity at 10 µM (CYP2C9 [14]): 75.5%; residual activity at 1 µM (CYP2D6 [29]): 105%; residual activity at 1 µM (CYP3A4 [15]): 103%; residual activity at 1 µM (CYP2C9 [16]): 93.2%; residual activity at 10 µM (CYP2D6 [30]): 95%; residual activity at 10 µM (CYP3A4 [17]): 96.8%; residual activity at 100 µM (CYP2D6 [31]): 56.7%; residual activity at 100 µM (CYP3A4 [18]): 41.1%; residual activity at 100 µM (CYP2C9 [32]): 21.6%; EC50 ([13]; ccrf-cem): 490 nM

Further lines, with some results ahead:

Row | EC50 [1] [nM] | EC50 [2] [nM] | EC50 [3] [nM] | EC50 [8] [nM] | EC50 [9] [nM] | EC50 [10] [nM] | EC50 [11] [nM] | EC50 [13, 34] [nM] | Cmax [19] [µM] | AUC [20] [ng·h/mL] | Ki [24] [nM] | SMILES | CC50 [4] [nM] | CC50 [5] [nM] | CC50 [7] [nM] | CC50 [6, 33] [nM] | further results
9 |  |  |  |  |  |  |  | 600 |  |  |  | Cc1cc(SC2=C(O)OC(CCc3ccc(O)cc3)(C(C)C)CC2=O)c(C(C)(C)C)cc1OS(=O)(=O)c1ccc(C#N)cc1 (stereo not drawn) |  |  | 67000 |  | IC50 [12]: 4.5 nM; residual activity at 10 µM (CYP2C9 [14]): 18.1%; residual activity at 1 µM (CYP3A4 [15]): 79%; residual activity at 1 µM (CYP2C9 [16]): 83.5%; residual activity at 10 µM (CYP3A4 [17]): 34.6%; residual activity at 100 µM (CYP3A4 [18]): 6.86%
10 |  |  |  |  |  |  |  | 4300 | 1.27 | 980 |  | Cc1cc(SC2=C(O)OC(CCc3ccc(O)cc3)(C(C)C)CC2=O)c(C(C)(C)C)cc1NS(=O)(=O)c1ccc(C(F)(F)F)cn1 (stereo not drawn) |  |  | 68000 |  | 
11 |  |  |  |  |  |  |  | 450 | 9.2 | 22000 | 0.31 | Cc1cc(SC2=C(O)O[C@](CCc3ccccc3)(C(C)C)CC2=O)c(C(C)(C)C)cc1NS(=O)(=O)c1ccc(C(F)(F)F)cn1 |  |  | 65000 |  | half-life [21]: 2.3 h; AUC [22]: 6700 ng·h/mL; Cmax [23]: 3.5 µM
12 |  |  | 580 | 120 | 120 | 100 | 110 | 220 | 10.3 |  | 0.2 | Cc1cc(SC2=C(O)O[C@](CCc3ccccc3)(C(C)C)CC2=O)c(C(C)(C)C)cc1NS(=O)(=O)c1ccc(C#N)cc1 |  |  | 31000 | 55600 | half-life [21]: 5.7 h; AUC [22]: 10000 ng·h/mL; Cmax [23]: 3.96 µM
13 | 610 | 270 | 260 | 680 | 710 | 810 | 690 | 600 |  |  | 1.04 | Cc1cc(SC2=C(O)OC(CCc3ccccc3)(C(C)C)CC2=O)c(C(C)(C)C)cc1NS(=O)(=O)c1ccc(C(F)(F)F)cn1 (stereo not drawn) | > 100000 | > 100000 | 66000 | > 100000 | 
